Measurements reported in the RNAGym collection of RNA variant scans (doi:10.1101/gad.245936.114).
This sample holds only a part of the variants without activity.

B1: tRNA (parent)
chain: CUCUCGGUAGCCAAGUUGGUUUAAGGCGCAAGACUUUAAUUUAUCACUACGAAAUCUUGAGAUCGGGCGUUCGACUCGCCCCCGGGAGAUUUUUUCCUCGAGCAA

Variants of: B1
Experiment: nonsense suppression (GFP-seq) (ratio to wild type); higher = more function; SUP4oc tRNA, yeast GFP reporter sort-seq
In short: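 Yeast carrying genome-integrated SUP4oc tRNA variants from a library with ~3% random mutations were grown in raffinose/galactose medium with 80 mg/L adenine. Each strain also carried a galactose-driven GFP ochre reporter and RFP. Cells were sorted into GFP/RFP bins, and each bin was Illumina-sequenced (phred ≥30). Nonsense suppression (GFPSEQ) is the bin median GFP/RFP, weighted by each variant's estimated cell share per bin, relative to wild-type SUP4oc; variants needed ≥100 reads and ≥30 cells.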
In the case of G67A G84U, the nonsense suppression is reported as 0.0504.
For G66A G73A, the nonsense suppression was 0.182.
G65A C75A gave a nonsense suppression of 0.109.
For C75U U76G, the nonsense suppression was 0.172.
Variant U63A C68U has a nonsense suppression of 0.755.
In the case of C82A A87U, the nonsense suppression is reported as ≤ 0.026.
In the case of G67A C80U, the nonsense suppression is reported as 0.0261.
In the case of U71C C72G, the nonsense suppression is reported as ≤ 0.026.
With G67C C83A the nonsense suppression was ≤ 0.026.
With C82A C83U the nonsense suppression was ≤ 0.026.
G88C showed a nonsense suppression of 0.028.
Variant U63A C72U has a nonsense suppression of 0.133.
With G84A G86U the nonsense suppression was ≤ 0.026.
With C83U G86A the nonsense suppression was ≤ 0.026.
Work on G73U C81U yielded a nonsense suppression of 0.0263.
Variant U63C A74G has a nonsense suppression of 0.0264.
Variant C75A G78C has a nonsense suppression of 1.
With C75A G78A the nonsense suppression was 0.698.
For G78U G85C, the nonsense suppression was 0.0488.
For C77U C83A, the nonsense suppression was ≤ 0.026.
In the case of G65C G88A, the nonsense suppression is reported as ≤ 0.026.
For C72U G73C C79G, the nonsense suppression was ≤ 0.026.
With U63C C81U the nonsense suppression was 0.142.
Work on C75A C82A yielded a nonsense suppression of 0.217.
Work on C75U G78C yielded a nonsense suppression of 1.14.
C75U G78A gave a nonsense suppression of 0.9.
For U76A C79G, the nonsense suppression was ≤ 0.026.
In the case of U76A C79A, the nonsense suppression is reported as ≤ 0.026.
For C72U C81A, the nonsense suppression was ≤ 0.026.
In the case of C64U U71G, the nonsense suppression is reported as ≤ 0.026.
For U70C C75U, the nonsense suppression was ≤ 0.026.
For C80A C82U, the nonsense suppression was ≤ 0.026.
Variant U63G G85A has a nonsense suppression of 0.787.
Variant G78A G88C has a nonsense suppression of 0.0845.
In the case of G78U C82U, the nonsense suppression is reported as 0.105.
In the case of C68U C83G, the nonsense suppression is reported as ≤ 0.026.
For C68G U70C, the nonsense suppression was ≤ 0.026.
With C82A G84U the nonsense suppression was ≤ 0.026.
In the case of U63A G67A, the nonsense suppression is reported as ≤ 0.026.
G67A gave a nonsense suppression of 0.188.
With G67A A74U the nonsense suppression was 0.0276.
C75A C79U showed a nonsense suppression of 1.21.
With A74G G84C the nonsense suppression was ≤ 0.026.
For U63C U76C, the nonsense suppression was 0.693.
In the case of U63G U76A, the nonsense suppression is reported as 0.433.
Variant U63G U76C has a nonsense suppression of 0.0764.
Variant U63C G78U has a nonsense suppression of 0.0499.
Variant U63G U70C C75U has a nonsense suppression of 0.099.
In the case of C68U G85C, the nonsense suppression is reported as ≤ 0.026.
G73A C79U showed a nonsense suppression of 0.207.
For C75A C80G, the nonsense suppression was ≤ 0.026.
With C75A C80U the nonsense suppression was 1.01.
With U76G C79G G88A the nonsense suppression was ≤ 0.026.
A62U G78A gave a nonsense suppression of 0.0537.
With U63A G86U the nonsense suppression was 0.0573.
In the case of U70G C82G, the nonsense suppression is reported as ≤ 0.026.
With U70C G86A the nonsense suppression was ≤ 0.026.
For G69U C72G, the nonsense suppression was ≤ 0.026.
For G65U G84U, the nonsense suppression was ≤ 0.026.
In the case of G88U A89C, the nonsense suppression is reported as ≤ 0.026.
For G88U A89G, the nonsense suppression was ≤ 0.026.
For G69C A89G, the nonsense suppression was ≤ 0.026.
Work on C81G A87G yielded a nonsense suppression of 0.0415.
For G78A C81G, the nonsense suppression was 0.0732.
C82A G85U showed a nonsense suppression of 0.0445.
In the case of G66U C68A G86A, the nonsense suppression is reported as ≤ 0.026.
For U63C C75U, the nonsense suppression was 1.1.
For U63C C75A, the nonsense suppression was 1.04.
In the case of U70C G78A, the nonsense suppression is reported as 0.0308.
In the case of U70C A74G A87C, the nonsense suppression is reported as ≤ 0.026.
In the case of U76A G85U, the nonsense suppression is reported as 0.0588.
For G66A U76C C81U, the nonsense suppression was ≤ 0.026.
For G73C U76A, the nonsense suppression was ≤ 0.026.
With G67C C81A the nonsense suppression was ≤ 0.026.
Work on U63G G84C yielded a nonsense suppression of 0.0283.
For G73A, the nonsense suppression was 1.12.
For C80A G86A, the nonsense suppression was ≤ 0.026.
Work on U76C A87G yielded a nonsense suppression of 0.932.
With U71G C72U the nonsense suppression was ≤ 0.026.
In the case of C64G C79A, the nonsense suppression is reported as ≤ 0.026.
In the case of U70A C80U, the nonsense suppression is reported as ≤ 0.026.
With U70A C80G the nonsense suppression was ≤ 0.026.
In the case of G78A G84U, the nonsense suppression is reported as 0.0325.
In the case of G78A G84A, the nonsense suppression is reported as 0.459.
With U71G A89U the nonsense suppression was ≤ 0.026.
Work on C72G G78A yielded a nonsense suppression of 0.0282.
Work on G65C C81G yielded a nonsense suppression of 1.06.
G84A A87G showed a nonsense suppression of 0.157.
U63G G69A gave a nonsense suppression of 0.116.
With C81A G85U the nonsense suppression was ≤ 0.026.
G86C A87G showed a nonsense suppression of 0.0881.
With C72G G73A the nonsense suppression was 0.0319.
Variant C80U A87U has a nonsense suppression of 0.035.
For C64G G66U A87G, the nonsense suppression was ≤ 0.026.
For G67C U70G, the nonsense suppression was ≤ 0.026.
With A74G C81G the nonsense suppression was ≤ 0.026.
In the case of C80U G85A, the nonsense suppression is reported as 0.733.
With U70A C83U the nonsense suppression was 0.0439.
For C77A C81U, the nonsense suppression was ≤ 0.026.
For U76C C81U, the nonsense suppression was 0.0575.
In the case of C68A C75A, the nonsense suppression is reported as 0.0286.
For A62U G84C, the nonsense suppression was 0.0347.
With C77U C79A C83A the nonsense suppression was ≤ 0.026.
With G78C A89U the nonsense suppression was ≤ 0.026.
G78C G85U gave a nonsense suppression of 0.232.
Work on C72U G85U yielded a nonsense suppression of 0.0294.
With G73C C83A the nonsense suppression was ≤ 0.026.
C75U G85A showed a nonsense suppression of 1.06.
C75U G85U gave a nonsense suppression of 1.12.
In the case of G78A A87G, the nonsense suppression is reported as 0.294.
Variant G78A A87U has a nonsense suppression of 0.032.
G78A A87C showed a nonsense suppression of 0.032.
In the case of C81U G88U, the nonsense suppression is reported as 0.0501.
In the case of C72U C80A A87C, the nonsense suppression is reported as 0.714.
For G69U G86C, the nonsense suppression was 0.17.
For G66A G67A G86C, the nonsense suppression was ≤ 0.026.
In the case of A74C U76C G86A A89G, the nonsense suppression is reported as ≤ 0.026.
For G85A G88C, the nonsense suppression was ≤ 0.026.
In the case of C64U C81A, the nonsense suppression is reported as ≤ 0.026.
With C68U U71C the nonsense suppression was 0.0274.
In the case of C81U, the nonsense suppression is reported as 1.16.
In the case of C79A A87C, the nonsense suppression is reported as ≤ 0.026.
In the case of C79A C83A, the nonsense suppression is reported as ≤ 0.026.
For C68U, the nonsense suppression was 1.05.
With U63A G66U U71A A87G the nonsense suppression was ≤ 0.026.
With G66U C75A the nonsense suppression was 0.704.
For A74C C81U, the nonsense suppression was ≤ 0.026.
With C64G G85C the nonsense suppression was ≤ 0.026.
A74U G78A showed a nonsense suppression of 0.0557.
With C68G G69A the nonsense suppression was ≤ 0.026.
U63A U76C showed a nonsense suppression of 0.748.
Variant U76A A87G has a nonsense suppression of 0.0534.
Variant C81U A87G has a nonsense suppression of 0.239.
With G65A G73C the nonsense suppression was ≤ 0.026.
In the case of A74U G84C, the nonsense suppression is reported as ≤ 0.026.
For A62U G67U G69U, the nonsense suppression was ≤ 0.026.
In the case of C72A G85C, the nonsense suppression is reported as ≤ 0.026.
Work on C80U yielded a nonsense suppression of 0.697.
G78A G85U showed a nonsense suppression of 0.0673.
In the case of C79G C82G, the nonsense suppression is reported as ≤ 0.026.
Work on A74U C79U yielded a nonsense suppression of 0.0357.
